In the library only some 2% were active in any assay of this set; here they are far more common.
TDP2 absorb – TDP2 (human) inhibition, absorbance primary screen. O95551. recombinant TDP2, T5PNP hydrolysis, p-nitrophenol absorbance 415 nm. inhibition, % at 12.8 µM. 0.34% of 370,000 active;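 active = inhibition above the mean of all tested compounds plus 3 SD, set per campaign, cut at about 25% in these data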
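test system = human TDP2 enzyme | input = TDP2 enzyme at 120 nM final | medium = 50 mM Tris-HCl pH 7.5 with Mg2+, KCl, DTT, BSA | also added = T5PNP substrate, 5 mM | times = 2 h at 37 °C | technique = epi absorbance | benchmarks = high control without enzyme, low control DMSO plus TDP2 | replication = each compound tested once, singlicate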
ABHD4 inh – inhibitors of mouse ABHD4. Q8VD66. purified mABHD4, FP-Rh probe fluorescence polarization. inhibition, % at 8.92 µM. 0.54% of 370,000 active. AID 720543;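 active = inhibition exceeding the mean over every tested compound plus 3 SD, cut at about 30% in these data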
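Assay system: Wild-type mouse ABHD4 protein | Medium: HEPES pH 7.0 buffer, 150 mM NaCl, 0.01% Pluronic F-127 | Incubation: Enzyme–compound pre-incubation 45 min, then probe 60 min, both 25 °C | Technique: Fluorescence polarization with parallel and perpendicular emission, 525/598 nm | Evaluation: % inhibition of FP-Rh probe binding versus controls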
TCR-CD3 inh – inhibitors of human TCR-CD3 interaction | TAMRA-labeled TCR probe fluorescence, biochemical | inhibition, % at 9.4 µM | 0.37% of 360,000 active;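 also: recombinant mutant TCR 2C K166C tagged with TAMRA read by polarization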
SIAE primary – inhibitors of human sialic acid acetylesterase SIAE. Q9HAT2. SIAE FP-Rh probe binding, fluorescence polarization. inhibition, % at 9.66 µM. 0.69% of 370,000 active. AID 1053197;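 active = inhibition above a cutoff: mean of compounds within the control limits plus 3 SD of those, cut at about 17% in these data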
PAD4 inh – PAD4 (human) enzyme inhibition; Q9UM07; recombinant PAD4, RCA probe fluorescence polarization; inhibition, % at 6.36 µM; 0.41% of 330,000 active;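 active = percent inhibition above a cutoff equal to the mean of all tested compounds plus 3 SD, cut at about 15% in these data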
HTRA1 inhibitor – blocks human HTRA1 serine peptidase | Q92743 | recombinant HTRA1, FP-rhodamine activity-based probe, fluorescence polarization | inhibition, % at 5.96 µM | 0.5% of 340,000 active | AID 504803; in the data active = inhibition above about 36%
HTRA1 conf – HTRA1 (human) inhibition, confirmation. recombinant HTRA1, FP-rhodamine activity-based probe, fluorescence polarization. 66% of 1,600 active. shares compounds with HTRA1 inhibitor. inhibition, % at 5.96 µM;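 active = mean inhibition over three repeats above a set limit taken from the earlier primary screen, cut at about 37% in these data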;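 also: inhibitors block probe binding so polarization drops and inhibition rises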
BSA TAMRA ctr – counter-screen for TCR-CD3 interaction inhibitors: BSA probe; shares compounds with TCR-CD3 inh; 10% of 1,200 active; AID 652035; inhibition, % at 9.4 µM; TAMRA-labeled BSA probe fluorescence counterscreen; in the data active = inhibition above about 23%
TCR-CD3 inh conf – TCR-CD3 interaction inhibition, confirmation; 48% of 1,200 active; AID 652036; TAMRA-labeled TCR probe fluorescence binding assay; shares compounds with TCR-CD3 inh; inhibition, % at 9.4 µM
ABHD4 confirm – confirmation of mouse ABHD4 inhibitors; 55% of 1,800 active; purified mABHD4, FP-Rh probe fluorescence polarization; inhibition, % at 8.92 µM; shares compounds with ABHD4 inh;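 active = mean inhibition across replicates above the hit cutoff set in the primary screen, cut at about 30% in these data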
TDP2 inh conf – human TDP2 inhibition, confirmation. shares compounds with TDP2 absorb. recombinant human TDP2, absorbance read-out. inhibition, % at 12.8 µM. 22% of 1,100 active. AID 743263; in the data active = inhibition above about 25%
SIAE confirm – human SIAE inhibition, confirmation. shares compounds with SIAE primary. SIAE FP-Rh activity-based probe, fluorescence polarization. inhibition, % at 9.66 µM. 13% of 2,300 active. AID 1117263;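 active = mean inhibition of the replicates above the hit cutoff set in the primary screen, cut at about 17% in these data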;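 also: inhibitors lower polarization as more probe stays unbound to SIAE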
Numbers stand for hits; . = inactive; / = no result given. Rule as the data show it, unless noted: active = inhibition above about 19%; inactive = the rest.

SMILES | TDP2 absorb | ABHD4 inh | TCR-CD3 inh | SIAE primary | PAD4 inh | HTRA1 inhibitor | HTRA1 conf | BSA TAMRA ctr | TCR-CD3 inh conf | ABHD4 confirm | SIAE confirm | others
CCCCCCSc1cccc(-c2nc3ccc(Cl)cn3c2NCCCC)c1 | . | . | . | . | / | . | / | / | / | / | /
COc1cccc(-n2c(SCc3cc(=O)oc4cc(O)c(O)cc34)nc3ccccc3c2=O)c1 | . | . | 19.4 | 32.3 | . | 67.3 | 76.5 | . | 32.2 | / | .
C/C(=N/NC(=O)c1cc(O)c(O)c(O)c1)c1ccc([N+](=O)[O-])cc1 | . | 31.8 | 54.8 | . | / | 76.0 | 57.5 | . | 35.7 | . | /
CC(=O)NC(c1ccc(C(C)C)cc1)c1ccc2cccnc2c1O (centres undefined) | . | . | . | 23.4 | . | 66.1 | 75.3 | / | / | / | 28.9
Cc1cc(C)c(S(=O)(=O)NCc2ccc3c(c2)cc(C)n3C)c(C)c1 | . | 54.8 | 71.1 | 39.4 | . | 60.2 | . | 30.4 | 25.8 | . | .
Oc1c(Cl)cc(Cl)cc1/C=N/NC(=S)NC1CC2C=CC1C2 (centres undefined) | . | 39 | 23 | 20 | . | 52 | 54 | . | 28 | 41 | 21
Oc1cccc(C=Nc2cccc3ccccc23)c1O | . | 53 | . | 20 | . | 71 | 53 | / | / | / | .
CC(=O)NC(c1ccc(C)cc1)c1cc(Cl)c2cccnc2c1O (centres undefined) | . | . | . | 20.0 | / | 61.6 | 75.6 | / | / | / | .
O=[N+]([O-])c1cccc2nc3ccccc3c(NCCCn3ccnc3[N+](=O)[O-])c12 | . | . | . | . | / | . | / | / | / | / | /
COc1ccc2[nH]c3c(c2c1)CCNC3c1ccc([N+](=O)[O-])o1 (centres undefined) | . | . | . | 21.4 | . | 42.6 | 46.6 | / | / | / | 21.6
C(=C\c1ccccc1)/CN1CCN(C(CCc2ccccc2)c2nnnn2C2CCCCC2)CC1 (centres undefined) | . | . | . | . | / | / | / | / | / | / | /
c1ccc(CCSc2nnc(-c3cccnc3)n2Cc2ccccc2)cc1 | . | . | / | . | / | / | / | / | / | / | /
Oc1ccc(NCc2cccs2)cc1 | . | 54 | 21 | 20 | . | 37 | . | . | . | . | .
CC(=O)c1c(C(C)=O)c(C)n(-c2cccc([N+](=O)[O-])c2)c1C | . | . | . | . | . | . | / | / | / | / | /
Cc1cccc(N2N=C(C(=O)Nc3ccc(Cl)c(S(=O)(=O)N4CCOCC4)c3)CCC2=O)c1 | . | . | . | . | . | . | / | / | / | / | /
Cc1cc(C)c(S(=O)(=O)NCCn2c(C)cc3ccccc32)c(C)c1 | . | 59.9 | 70.9 | 23.9 | . | 66.3 | . | . | . | . | .
FC(F)(F)C1=Nc2cccc3cccc(c23)N1 | . | . | 31 | 56 | / | 39 | 85 | . | . | / | .
Cc1ccccc1N1CCN(S(=O)(=O)c2ccc3c(c2)oc(=O)n3C)CC1 | . | . | / | . | / | / | / | / | / | / | /
Oc1ccc(Cl)cc1CNc1cccc2cccnc12 | 32 | 36 | . | 20 | . | 49 | . | / | / | . | . | TDP2 inh conf=.
O=C(/C(=N/N=C/c1ccc(O)c(O)c1O)c1ccccc1)c1ccccc1 | . | 53.1 | . | 33.0 | . | 79.3 | 74.1 | / | / | 46.7 | .
